# Sampled rows, rich in hits. Any-hit rate of the full collection: about 1.3%.
# sdo1 growth – growth rescue of sdo1-depleted yeast, primary screen, S. cerevisiae, bone marrow failure model; S. cerevisiae sdo1-depleted JHY4D growth rescue, OD600 30 h; stronger effect = higher value; pdr5 snq2 efflux-pump mutant strain; z-score at 10 µM; 140,000 compounds, 0.21% hits;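 active = z-score above 3 at both the 24 hr and the 30 hr optical density reads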;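 note: z-score against mean and SD of all compound wells on the same plate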
# Yeast life ext – compounds extending yeast replicative lifespan, primary screen, S. cerevisiae, OD615. S. cerevisiae growth with nicotinamide; deaD strain in restrictive glucose medium. inhibition of the nicotinamide effect, % at 10 µM. 130,000 compounds, 0.68% hits. AID 775, 2007;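 active = inhibition above a set limit, placed 3 SD over the median of all compounds, cut at about 26% in these data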;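 note: 0% = nicotinamide-treated wells and 100% = cells grown without nicotinamide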
#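 Assay system: engineered S. cerevisiae DeaD replicative-lifespan strain, galactose-grown log-phase cells; Buffer or medium: CSMM-D glucose medium, restrictive; Probe or stimulus: nicotinamide 1.5 mM; Compound: single dose 10 µM compound, 0.25% DMSO; Schedule: 4 h preincubation then 48 h treatment at 30 °C; Technique: OD615 measurement.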
# BB579 growth dn – growth inhibitors of yeast BB579 in restrictive medium, primary screen, yeast lifespan-shortening project, S. cerevisiae. inhibition, % at 10 µM. 140,000 compounds, 0.51% hits. AID 804, 2007. OD615, 48 h;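 active = inhibition above a set limit, 3 SD over the mean compound inhibition, cut at about 44% in these data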
#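 Material: Saccharomyces cerevisiae DeaD strain BB579, replicative lifespan model yeast; buffer or medium: CSMM-D restrictive synthetic medium containing dextrose (glucose); compound: 10 µM single dose, DMSO 0.25%; timing: 48 h compound exposure at 30 °C after 4 h preincubation; signal: turbidity as optical density at 615 nm; benchmarks: positive control amphotericin B 10 µg/mL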
# HMGR II inh – inhibitors of E. faecalis class II HMGR, primary screen, biochemical, Enterococcus faecalis; 190,000 compounds, 0.41% hits; inhibition, % at 10 µM; purified E. faecalis HMGR, NADPH absorbance 340 nm kinetic; HMG-CoA reductase (Enterococcus faecalis, mvaE); AID 1066, 2008;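 active = inhibition above a set limit, the median over all tested compounds plus 3 SD, cut at about 9.5% in these data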;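 note: enzyme runs in reverse so mevalonate oxidation gives rising NADPH absorbance; 0% = complete reaction with DMSO and 100% = background rate lacking mevalonate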
# SDO1 rescue DR – SDO1-depleted yeast growth rescue, concentration-response, diseases of bone marrow failure, JHY4D, OD600. shares compounds with sdo1 growth. S. cerevisiae JHY4D (SDO1-depleted) growth rescue, 30 h; stronger effect = higher value; efflux-deficient strain, SNQ2 and PDR5 mutated. OD recovery (no concentration beside the values). 440 compounds, 44% hits;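 active = yeast growth recovered at 30 hours, either rising with dose fitted slope above 0.001 or with average optical density gain above 0.07, some results past the limit were not filed as active; inactive = growth falling with dose or no effect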;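 note: gain in OD600 from 0 h to 30 h averaged across all seven doses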
# Starred values were filed as active, the others as inactive; x = no result given.
SMILES,sdo1 growth,Yeast life ext,BB579 growth dn,HMGR II inh,SDO1 rescue DR
Cc1ccccc1C(=O)NNC1=NCCC1,1.2,29*,-22,-5,x
CCC12CN3CC(CC)(CN(C1)C3c1c(O)ccc3ccccc13)C2=O (centres undefined),-0.54,26*,-38,-2,x
O=C(NCCO)c1nc(NCCO)c2ccccc2n1,5.6*,-3,-26,-5,0.031
COC(=O)C1(C(=O)OC)NOC2C(=O)N(c3ccccc3)C(=O)C21 (centres undefined),7.8*,-4,-20,2,0.092*
CCOC(=O)c1c(CNc2ccncc2)n(C)c2cc(Br)c(O)cc12,x,x,x,-6,x
COc1ccccc1OCCCCN1CCN(c2ccccc2OC)CC1,0.55,-5,-56,4,x
NS(=O)(=O)c1ccc(O)c(N2C(=O)c3cccc4c(C(=O)c5ccccc5)ccc(c34)C2=O)c1,x,x,x,-6,x
COc1cc(OC)cc(C(=O)NNC(=S)NCc2ccco2)c1,x,x,x,-6,x
COc1ccc(NS(=O)(=O)c2ccc3nc(COc4ccc(C#N)cc4)[nH]c3c2)cc1,0.75,3,-25,-2,x
N#Cc1ccccc1NC(=O)c1ccc2c(Cl)c3c(nc2c1)CCCC3,-1.5,-2,45*,-8,x
COc1ccc(-c2cc(C(F)(F)F)n3nc(C(=O)Nc4c(C)n(C)n(-c5ccccc5)c4=O)cc3n2)cc1,x,x,x,-3,x
O=C(CO/N=C/c1ccc(OC(F)F)cc1)NC1CCCCCC1,x,x,x,0,x
NC(=O)c1nc(-c2cccs2)nc2c1[nH]c(=O)n2-c1ccc(F)cc1,x,x,x,-3,x
COC(C(=O)Nc1ccc(S(=O)(=O)Nc2cccc3ccccc23)cc1)c1ccccc1 (centres undefined),8.8*,3,-26,1,0.065
O=C(Nc1ccccc1C(=O)N1CCCCC1)NC1CCCCC1,x,x,x,-7,x
Cc1nnc(NC(=O)CSc2ncnc3scc(-c4ccccc4)c23)s1,2.3,-10,-10,-8,0.087*
CC(C)CNC(=O)CSc1nnc(CN2CCCCCC2=O)n1-c1ccccn1,0.8,29*,4,1,x
Cc1cccc(C)c1-n1c(SCC(=O)NCc2ccco2)nc2ccccc2c1=O,-1.1,-17,5,-7,x
O=C(COc1ccccc1C(=O)N/N=C\c1ccc(O)c(O)c1)N/N=C/c1ccc(O)c(O)c1,2.3,-23,-2,29*,0.046
S=c1sc2c(N3CCOCC3)ncnc2n1-c1ccccc1,7.6*,-4,-43,-2,0.029
COc1ccc2c3c(cccc13)C(=O)N(O)C2=O,-0.56,58*,-26,8,x
O=C(CNC(=S)N(Cc1ccccc1)Cc1cccnc1)NCc1ccccc1,x,x,x,-2,x
CC(=O)CSc1nc2cc3c(cc2cc1C#N)OCCO3,x,x,x,11*,x
O=C1ON=C(c2ccccc2)/C1=C/c1ccc(OS(=O)(=O)c2ccccc2)cc1,0.03,11,58*,-5,x
O=c1cc(O)c2c(=O)n(Cc3ccccc3)c3ccccc3c2o1,x,x,x,-6,x
SMILES,sdo1 growth,Yeast life ext,BB579 growth dn,HMGR II inh,SDO1 rescue DR
CC(C)=CC(=O)OCc1cc([N+](=O)[O-])cc2c1OCOC2,x,x,x,-6,x
O=C(Nc1ccccn1)NC12CC3CC(CC(C3)C1)C2,-1.5,-17,-51,-4,x
O=C1CC(N2CCSCC2)C(=O)N1c1cccc(Cl)c1 (centres undefined),x,x,x,2,x
Cc1ccc(-n2nnnc2SCC(=O)Nc2nc(-c3ccc(F)cc3)cs2)cc1C,0.64,-15,-27,-2,0.029
Cc1cc(N2C(=O)C(=O)/C(=C(/O)c3ccc(F)cc3)C2c2cccc(Br)c2)no1 (centres undefined),0.1,1,-11,0,x
CC1CCCCN1CC(=O)c1c(N)n(Cc2ccccc2)c(=O)n(C)c1=O (centres undefined),x,x,x,-1,x
NC(=O)C1(N2CCCCC2)CCN(C(=S)Nc2ccc(S(N)(=O)=O)cc2)CC1,x,x,x,1,x

# Compound activity (PubChem)
